Only some compounds are listed: those with a hit (about 2.5% of all), similar ones and a draw of the others.
proKLK7 act – activators of human kallikrein-7 zymogen; 0.9% of 370,000 active; AID 652039; activation, % at 7 µM; purified proKLK7, EDANS-DABCYL substrate fluorescence; 100% is mature enzyme control, 0% vehicle;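 active = activation above the mean of all tested compounds plus 3 SD, computed per campaign excluding outliers beyond control limits, cut at about 13% in these data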
ADAM17 inh – inhibitors of human ADAM17; P78536; recombinant ADAM17, EDANS/DABCYL FRET peptide cleavage; inhibition, % at 6.95 µM; 0.83% of 370,000 active;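 active = inhibition above the mean of compounds lying between control limits plus 3 SD, set per campaign, cut at about 8.5% in these data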
Target sequence (P78536 215-824 limits assumed): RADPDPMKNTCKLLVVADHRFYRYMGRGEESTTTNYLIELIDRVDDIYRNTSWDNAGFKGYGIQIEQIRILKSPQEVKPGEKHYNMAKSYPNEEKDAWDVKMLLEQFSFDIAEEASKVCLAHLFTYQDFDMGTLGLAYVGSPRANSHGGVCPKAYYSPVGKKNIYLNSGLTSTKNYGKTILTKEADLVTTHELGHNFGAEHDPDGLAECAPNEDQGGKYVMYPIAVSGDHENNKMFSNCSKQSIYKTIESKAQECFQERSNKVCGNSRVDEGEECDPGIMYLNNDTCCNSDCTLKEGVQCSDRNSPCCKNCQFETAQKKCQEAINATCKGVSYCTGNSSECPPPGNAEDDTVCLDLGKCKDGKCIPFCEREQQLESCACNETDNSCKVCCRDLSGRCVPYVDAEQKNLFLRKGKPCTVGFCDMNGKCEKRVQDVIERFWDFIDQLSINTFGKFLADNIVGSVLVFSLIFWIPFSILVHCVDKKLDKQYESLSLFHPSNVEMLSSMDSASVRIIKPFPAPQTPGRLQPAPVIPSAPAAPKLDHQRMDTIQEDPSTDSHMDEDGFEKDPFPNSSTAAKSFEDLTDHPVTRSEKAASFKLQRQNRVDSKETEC
NR2E3 ag-1 – NR2E3 (human) agonism. inhibition of corepressor binding, % at 4.78 µM. Q9Y5X4. GST-NR2E3/biotin-RetCOR TR-FRET, 1536-well. 0.12% of 320,000 active;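 active = percent inhibition above the cutoff of mean plus 3 SD of all tested compounds, set per screening campaign, cut at about 20% in these data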
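system = GST-tagged NR2E3 plus biotinylated RetCOR corepressor | input = 1.35 nM GST-NR2E3 | also added = 7 nM biotin-RetCOR | schedule = 5 h incubation at 4 °C | measured by = TR-FRET with europium anti-GST and streptavidin-D2, 340 nm excitation | read-out = percent loss of FRET ratio relative to control wells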
JMJD2C inh – inhibitors of human GASC-1 (JMJD2C) demethylase; GST-JMJD2C(1-420) H3K9me3 demethylation, DELFIA europium; inhibition, % at 2.35 µM; 0.069% of 330,000 active; AID 2099;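 active = more than half of a compound's replicate wells show inhibition beyond 50%, single wells judged on their own value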;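 note: signal counts dimethyl H3K9 product captured on neutravidin plate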
ADAM10 inh – inhibits human ADAM10. O14672. recombinant ADAM10, EDANS/DABCYL FRET peptide cleavage, 3 h. inhibition, % at 7 µM. 0.62% of 370,000 active. AID 720582;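 active = inhibition above a per-campaign cutoff equal to the mean of compounds falling between control-based bounds plus 3 SD, cut at about 20% in these data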
NR2E3 ag-2 – human photoreceptor-specific nuclear receptor agonism. inhibition of corepressor binding, % at 3.98 µM. Q9Y5X4. CHO-S Gal4-NCOR/VP16-NR2E3 two-hybrid, luciferase. 0.35% of 360,000 active;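 active = inhibition above the mean of all tested compounds plus 3 SD, cut at about 70% in these data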;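 note: higher means lower luciferase signal from less NR2E3 corepressor binding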
NR2E3 ag conf – confirmation of human NR2E3 agonists; shares compounds with NR2E3 ag-2; CHO-S mammalian two-hybrid NR2E3-NCOR, luciferase luminescence; 51% of 2,300 active; inhibition, % at 3.98 µM;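 active = average inhibition above a cutoff equal to the mean inhibition of all tested compounds plus one SD, cut at about 70% in these data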
VP16 counter – counter-screen for NR2E3 agonists: GAL4-VP16 reporter inhibitors; 29% of 2,300 active; CHO-S GAL4-VP16 luciferase reporter, luminescence; inhibition, % at 3.98 µM; shares compounds with NR2E3 ag-2;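 active = mean inhibition above a cutoff equal to the average over all tested compounds plus one standard deviation, cut at about 70% in these data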;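 note: luciferase from a UAS reporter driven by GAL4-VP16 transactivation; higher means less reporter light so more repression of VP16 activity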
A number is an active result; n = inactive; u = inconclusive; x = no result given.

SMILES	proKLK7 act	ADAM17 inh	NR2E3 ag-1	JMJD2C inh	ADAM10 inh	NR2E3 ag-2	NR2E3 ag conf	VP16 counter
Cc1cc(C)c(S(=O)(=O)NCc2ccncc2)c(C)c1	n	n	n	n	n	n	88.3	76.5
Cc1cc(N2CCC(C)CC2)nc(-n2nc(C)cc2C)n1	n	n	n	n	n	94	n	n
COc1ccc(CCNC(=O)Cc2ccc(OCc3ccccc3)c(OC)c2[N+](=O)[O-])cc1OCc1ccccc1	n	n	n	n	n	101	88	73
CCOC(=O)CSc1nc(-c2ccccn2)ncc1OC	n	n	n	n	n	n	x	x
Cc1ccc(N2C(=O)C3C4C=CC(C4)C3C2=O)cc1C (stereo unspecified)	n	n	n	n	n	n	x	x
Clc1ccc2c(NCc3ccccc3)ccnc2c1	n	n	n	n	n	n	n	n
COc1ccc(-c2nn(-c3ccccc3)cc2/C=N/O)cc1OC	n	n	n	n	n	n	n	n
Cc1cc(C)c2nc(N(CCCN(C)C)C(=O)C3=COCCO3)sc2c1	n	n	n	n	n	n	x	x
O=C(COc1cccc2ccccc12)Nc1ccc(Cl)cc1C(=O)O	n	n	n	n	n	78	95	n
O=C1C2C3C=CC(C3)C2C(=O)N1c1ccc(Cc2ccncc2)cc1 (stereo unspecified)	n	n	n	n	n	n	n	n
CN(C)C1(CN=Cc2cc(Cl)cc([N+](=O)[O-])c2O)CCCCC1	n	n	n	n	n	n	x	x
O=C(NCCNc1ccnc2cc(Cl)ccc12)c1ccccc1F	n	n	n	n	n	n	n	n
CC1(C(=O)NS(=O)(=O)c2ccc(F)cc2F)CCN1C(=O)C/C=C/c1ccccc1 (stereo unspecified)	n	n	x	x	n	n	x	x
O=C(Cc1ccc(S(=O)(=O)N2CCCC2)s1)N1CCN(c2ccccc2)CC1	n	n	n	n	n	n	x	x
CCc1ccc(CNC(=O)c2cc3c(C)nc4ccccc4c3o2)cc1	n	n	n	n	n	94	95	87
CCN(C(=O)c1ccc(NC(=O)C2CCCCC2C(=O)O)cc1)c1ccccc1 (stereo unspecified)	n	n	x	x	n	n	x	x
COc1ccc(Cn2nnnc2CN(Cc2cc3cc(C)ccc3[nH]c2=O)C2CCCC2)cc1	n	n	n	n	n	n	x	x
NC(=O)c1c(-c2ccc(Cl)cc2Cl)csc1NC(=O)Cc1ccccc1	n	n	n	n	n	n	n	n
O=C(c1cc(S(=O)(=O)N2CCN(c3ccccc3)CC2)ccc1Cl)N1CCCCCCC1	n	n	n	n	n	n	79	n
Cc1cccc(NC(=O)n2ccc3ccc(-c4ccc5cc[nH]c5c4)cc32)c1	n	n	x	x	n	x	x	x
COc1cc2ccccc2cc1C(=O)O	n	n	n	n	n	n	x	x
CCOc1ccc(C2/C(=C(\O)c3c(C)[nH]c(C(=O)OC)c3C)C(=O)C(=O)N2CCN(C)C)cc1 (stereo unspecified)	x	x	n	u	x	n	x	x
COc1ccc(C(CNC(=O)Cc2c(F)cccc2Cl)N2CCCCC2)cc1 (stereo unspecified)	n	n	n	n	n	n	x	x
COc1ccc(C2CC(=O)c3c(O)cc(O)cc3O2)cc1O (stereo unspecified)	n	n	x	x	n	n	x	x
Cc1ccc(NC(=O)c2ccccc2NS(=O)(=O)c2ccc(F)cc2)cc1S(=O)(=O)N1CCCCC1	n	n	n	n	n	89	98	92
SMILES	proKLK7 act	ADAM17 inh	NR2E3 ag-1	JMJD2C inh	ADAM10 inh	NR2E3 ag-2	NR2E3 ag conf	VP16 counter
CC1=CCC[C@@H]2[C@]3(CC/C(=C/CO)CO)CO[C@@]2(C1)[C@@H](O)C[C@H]3C	n	n	x	x	n	n	x	x
O=C(c1cc(-c2cccc(Cl)c2)nc2ccccc12)N1CCCC1	n	n	n	n	n	n	x	x
CCN(c1ccccc1)S(=O)(=O)c1ccc(C(=O)NC2CCN(Cc3ccccc3)CC2)cc1	x	x	x	n	x	n	80	n
COc1ccc2nc(-c3ccccc3)cc(C(=O)OCC(=O)N3CCCCC3)c2c1	n	n	n	n	n	n	x	x
COC(=O)Cn1c(=O)c2c(nc3n2CC(C)CN3Cc2ccccc2)n(C)c1=O (stereo unspecified)	n	n	n	n	n	n	x	x
CC(=O)c1ccc(N2CCN(C(C)C(=O)NC3CCCc4ccccc43)CC2)cc1 (stereo unspecified)	n	n	n	n	n	n	x	x
CC1=NN(C(N)=S)C(=O)C1N=Nc1c(Cl)cc([N+](=O)[O-])cc1Cl (stereo unspecified)	n	n	n	n	n	83	n	n
CCN(CC)C(=O)CSc1nc2cccnc2n1-c1ccccc1OC	n	n	n	n	n	n	x	x
CCCCNCc1cc(OCC)c(OCC)cc1Br	n	n	n	n	n	n	x	x
C/C(CC(C)(C)C1CCCCC1)=N\NC(N)=S	n	n	n	n	n	81	n	n
COc1cc2sc3cc(NCCCN4CCOCC4)ccc3c(=O)c2cc1OC	n	n	x	n	n	n	x	x
COc1ccc(CNS(=O)(=O)c2ccc3c(c2)N(C(C)=O)CC(C)S3)cc1 (stereo unspecified)	n	n	n	n	n	n	n	n
CCOC(=O)c1cnn(-c2cc(C(C)(C)C)nc3c(-c4ccccc4)c(C)nn23)c1N	n	n	n	n	n	n	x	x
COc1cccc(CNc2ncnc3cc(Cl)ccc23)c1	n	n	x	n	n	n	84	n
CCN(CC(=O)NCc1ccc(Cl)cc1)C(=O)/C=C/c1cc(OC)c(OC)c(OC)c1	n	n	n	n	n	n	x	x
Cc1ccc(NC(=O)C2CCN(S(=O)(=O)c3ccc4c(c3)NC(=O)C(C)S4)CC2)cc1C (stereo unspecified)	n	n	n	n	n	74	93	73
O=C1OCCN1C(=O)[C@H]1[C@H](c2ccccc2)C(c2cccc(Cl)c2)=NN1c1ccccc1	x	x	x	x	x	n	x	x
Cc1ccc(CCNc2ncnc(Cl)c2N)cc1	n	n	x	x	n	78.0	92.0	74.5
O=C(Nc1ccc(N2CCN(C(=O)c3ccco3)CC2)cc1)c1ccc2c(c1)OCO2	n	n	n	n	n	n	n	n
Cc1sc(NC(=O)CN2CCOCC2)nc1-c1ccc2c(c1)CCN2S(=O)(=O)c1ccccc1	n	n	n	n	n	n	85	71
CC(C)CCCCCCCCCCCCC(=O)NCC(=O)NC1C(O)C(O)C(Nc2ncnc3nc[nH]c23)OC1C(O)CO (stereo unspecified)	x	x	x	x	x	100	100	101
CCOC(=O)[C@]12CCCCC/C=C\1N(CCc1ccc(Cl)cc1)C(=O)[C@H]2CC(=O)NCCCN1CCCC1=O	n	n	x	x	n	x	x	x
Fc1cccc(CNc2ncnc3cc(Cl)ccc23)c1F	n	n	n	n	n	83	n	n
